Here are results for 37 sequences from the array DNA melting data of Ke et al. (doi:10.1101/2024.01.08.574731).

Data set [1] in a line: folding enthalpy; higher = less favourable; fluorescence melt of hairpins on a sequencing array, two-state fit. Particulars: sodium 0.088 M. In a few lines:
(§1)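 In 50 mM Na-HEPES pH 8.0 containing 25 mM NaCl, hairpins from the library on a sequenced MiSeq flow cell were imaged for Cy3 fluorescence at 2.5 °C steps up to 60 °C, with Cy3 and quencher oligos annealed. After normalisation to pre-quench Cy3 and to control constructs, two-state fits with bootstrapping gave melting temperature and folding enthalpy. Four replicates were combined by inverse-variance weighting, and fitted temperatures were shifted up by 9.35 °C to match UV melts.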

The nature of data set [2]: melting temperature; fluorescence melt of hairpins on a sequencing array, two-state fit, raised by 9.35 °C to match UV melts. Particulars: sodium 0.088 M. In a few lines: as §1

For GCACCGCGAAAGCCCTGC (((..((....))..))), the folding enthalpy in data set [1] is -7.23 kcal/mol. Besides, the Tm in data set [2] was 28.2 °C.

With GCACCGCGAAAGCCGCGC ((.(.((....)).).)), in data set [1], the folding enthalpy was -16.8 kcal/mol. Also, the Tm in data set [2] stood at 41.4 °C.

For the sequence GCACCGCGAAAGCTCTGC (((..((....))..))), the folding enthalpy in data set [1] was -10.9 kcal/mol. Also, the Tm in data set [2] worked out at 27.4 °C.

GCACCGCGAAAGCTGCGC ((.(.((....)).).)): the folding enthalpy in data set [1] is -24.4 kcal/mol. The Tm in data set [2] came to 47.4 °C.

GCACCGGGAAACCGGTAC (.(((((....))))).): in data set [1], the folding enthalpy is -14.8 kcal/mol. Also, in data set [2], the Tm was determined as 41 °C.

Turning to GCACCTCGAAAGAGATGC (((.(((....))).))), in data set [1], the folding enthalpy was -40.3 kcal/mol. Besides, the Tm in data set [2] was 50.6 °C.

As to GCACCTCGAAAGAGCTGC (((.(((....))).))), the folding enthalpy in data set [1] was -25.5 kcal/mol. In data set [2], the Tm is 42.2 °C.

In the case of GCACCTGGAAACAAGTGC ((((.((....)).)))), the folding enthalpy in data set [1] was -27.4 kcal/mol. Besides, the Tm in data set [2] came to 41.1 °C.

As for GCACCTGGAAACAGATGC (((.(((....))).))), the folding enthalpy in data set [1] was -28.4 kcal/mol. The Tm in data set [2] came to 44 °C.

On to GCACCTGGAAACAGGCGC ((.((((....)))).)), for which the folding enthalpy in data set [1] is -46.8 kcal/mol. Moreover, in data set [2], the Tm was 53.5 °C.

Regarding GCACGCGAAAGCGAGTGC ((((((....)))..))), the folding enthalpy in data set [1] is -21.1 kcal/mol. In data set [2], the Tm stood at 59.5 °C.

Consider GCACGCGAAAGCGGATGC ((((((....)))..))), for which the folding enthalpy in data set [1] is -15 kcal/mol. Further, the Tm in data set [2] was 54.9 °C.

As for GCACGCGAAAGCGGCTGC ((((((....)))..))), the folding enthalpy in data set [1] is -14.7 kcal/mol. Also, in data set [2], the Tm was found to be 65.4 °C.

For GCACGCGAAAGCGTATGC ((((((....)))..))), the folding enthalpy in data set [1] is -13.3 kcal/mol. Further, the Tm in data set [2] was found to be 50.9 °C.

With GCACGGACGAAAGTCTGC (((..(((....)))))), in data set [1], the folding enthalpy was -12.9 kcal/mol. Further, in data set [2], the Tm amounted to 42.5 °C.

Consider GCACGGCGAAAGCCCAGC ((..(((....)))..)), for which the folding enthalpy in data set [1] was -12.2 kcal/mol. Besides, the Tm in data set [2] worked out at 38.4 °C.

For GCACGGCGAAAGCCTCGC ((..(((....)))..)), in data set [1], the folding enthalpy is -16.5 kcal/mol. Also, the Tm in data set [2] is 42 °C.

Take GCACGGCGAAAGCGGCGC ((.(.((....)).).)): the folding enthalpy in data set [1] is -24.1 kcal/mol. In addition, in data set [2], the Tm came out at 57 °C.

Turning to GCACGGCGAAAGCGGGGC ((.(.((....)).).)), the folding enthalpy in data set [1] is -31.5 kcal/mol. Further, the Tm in data set [2] is 64.9 °C.

As for GCACGGCGAAAGCGTTGC (((..((....))..))), in data set [1], the folding enthalpy is -18.5 kcal/mol. Moreover, the Tm in data set [2] was 49.3 °C.

GCACGTCGAAAGACATGC (((.(((....))).))): the folding enthalpy in data set [1] is -31.7 kcal/mol. Further, the Tm in data set [2] amounted to 52.7 °C.

Take GCACGTGGAAACGCGTGC (((((.(....).))))): the folding enthalpy in data set [1] is -45.1 kcal/mol. For the same sequence, the Tm in data set [2] was 64.6 °C.

In the case of GCACGTTCGAAAGAATGC (((..(((....)))))), the folding enthalpy in data set [1] is -16.9 kcal/mol. Besides, in data set [2], the Tm came out at 29.6 °C.

With GCACTAGAAATAGTGC ((((((....)))))), in data set [1], the folding enthalpy is -33.6 kcal/mol. Besides, the Tm in data set [2] came to 55.4 °C.

For GCACTAGCGAAAGCTTGC (((..(((....)))))), the folding enthalpy in data set [1] is -12.6 kcal/mol. Further, the Tm in data set [2] amounted to 38.6 °C.

On to GCACTAGGAAACCAGTGC (((((.(....).))))), for which the folding enthalpy in data set [1] was -34.1 kcal/mol. In addition, the Tm in data set [2] was determined as 48.3 °C.

Regarding GCACTAGGAAACTGGTGC ((((.((....)).)))), the folding enthalpy in data set [1] is -34.5 kcal/mol. For the same sequence, in data set [2], the Tm came out at 52.9 °C.

In the case of GCACTCGAAAGAGAATGC ((((((....)))..))), the folding enthalpy in data set [1] is -24.6 kcal/mol. Besides, the Tm in data set [2] stood at 35.1 °C.

Turning to GCACTCGAAAGAGCATGC ((((((....)))..))), the folding enthalpy in data set [1] was -14.4 kcal/mol. Moreover, the Tm in data set [2] is 35.2 °C.

GCACTCGAAAGAGGCTGC ((((((....)))..))): the folding enthalpy in data set [1] is -19.6 kcal/mol. Also, in data set [2], the Tm was found to be 53 °C.

On to GCACTCGAAAGAGTATGC ((((((....)))..))), for which the folding enthalpy in data set [1] was -16.2 kcal/mol. Besides, the Tm in data set [2] worked out at 42.1 °C.

For the sequence GCACTCGGAAACAAGTGC (((((.(....).))))), the folding enthalpy in data set [1] is -29.3 kcal/mol. Besides, the Tm in data set [2] stood at 46.3 °C.

On to GCACTCGGAAACGAGCGC ((.((((....)))).)), for which the folding enthalpy in data set [1] is -38.9 kcal/mol. Further, the Tm in data set [2] is 55.2 °C.

Take GCACTGACGAAAGTCTGC (((..(((....)))))): the folding enthalpy in data set [1] was -14.3 kcal/mol. For the same sequence, in data set [2], the Tm is 38.1 °C.

GCACTGCCGAAAGGCTGC (((..(((....)))))): the folding enthalpy in data set [1] was -13.4 kcal/mol. Besides, the Tm in data set [2] is 44.5 °C.

With GCACTGCGAAAGCAAAGC ((..(((....)))..)), the folding enthalpy in data set [1] was -13.2 kcal/mol. Besides, the Tm in data set [2] amounted to 37.1 °C.

As to GCACTGCGAAAGCAGAGC ((.((((....)))).)), the folding enthalpy in data set [1] is -20.7 kcal/mol. Also, in data set [2], the Tm is 65.9 °C.
